The subject of data set [1] is Felis catus. Briefly: Skeletal muscle relaxant activity in po dosed chronic spinal mongrel cat assessed as reduction of flexor spasm administered every 15 mins interval. It is filed as functional. A digest of the protocol: (§1)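 Test agent dissolved in normal saline and given to chronic spinal animals intravenously or by oral gavage as cumulative doses at 15-min intervals. The flexor reflex response was compared against predrug control responses. ED70 is the cumulative dose that reduced the flexor reflex by 70% or more.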

Data set [2] relates to Felis catus. Put plainly: Skeletal muscle relaxant activity in iv dosed chronic spinal mongrel cat assessed as reduction of flexor spasm administered every 15 mins interval. The data set is classed as functional. Particulars: 0.25 h. The gist of the method:
as §1

Data set [3] concerns Mus musculus. Briefly: Anticonvulsant activity in po dosed Swiss mouse assessed as reduction of 3-mercaptopropionic acid-induced tonic extensor-seizures within 3 to 7 mins. The data set is classed as functional. The gist of the method: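 Robidoux Swiss male mice, 18–22 g. Test substances in saline given orally 30 min before ip 3-mercaptopropionic acid at 25 mg/kg, which induces tonic-extensor seizures within 3–7 min in 90–100% of mice. ED50 is the dose preventing tonic-extensor seizures in 50% of animals, by regression analysis over at least three doses with ten mice per dose level.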

Data set [4] deals with Rattus norvegicus. Briefly: Skeletal muscle relaxant activity in iv dosed chronic spinal Sprague-Dawley rat assessed as reduction of flexor spasm administered every 15 mins interval. It is filed as functional. The settings on record: 0.25 h. A digest of the protocol:
as §1

Data set [5] deals with Mus musculus. Put plainly: Toxicity in Swiss mouse at 128 mg/kg, po. It is filed as organism-based. Also on record: dose 128 mg/kg, route oral. The settings on record: in vivo.
Data set [6] in a line: Dissociation constant, pKa of the compound. The data set is classed as physicochemical.
Data set [7] relates to Felis catus. Briefly: Skeletal muscle relaxant activity in chronic spinal mongrel cat assessed as reduction of flexor spasm up to 7.5 mg/kg, iv administered every 15 mins interval. Also on record: dose 7.5 mg/kg. It is filed as functional, organism-based. The gist of the method:
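Chronic spinal cat preparation. Test substances in normal saline were given iv in cumulative doses at 15-min intervals, and the flexor reflex response was recorded against predrug control responses. ED70 is the cumulative dose reducing the flexor reflex response by 70% or more.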

The subject of data set [8] is Felis catus. Put plainly: Skeletal muscle relaxant activity in chronic spinal mongrel cat assessed as reduction of flexor spasm up to 16 mg/kg, iv administered every 15 mins interval. It is filed as functional, organism-based. Further details: dose 16 mg/kg. A digest of the protocol: as §1
Data set [9] concerns Rattus norvegicus. Briefly: Toxicity in iv dosed chronic spinal Sprague-Dawley rat assessed as lethality at cumulative dose of 16 mg/kg, iv. The data set is classed as organism-based. Also on record: dose 16 mg/kg, route intravenous. The settings on record: in vivo.
In data set [10] the test system is Mus musculus. Briefly: Toxicity in Swiss mouse at 8 mg/kg, po. It is filed as organism-based. Further details: dose 8 mg/kg, route oral. Particulars: in vivo.

This note sets out measurements from ChEMBL document CHEMBL3244054, “Kojic amine--a novel gamma-aminobutyric acid analogue” (J Med Chem, 1979).

For orientation: ED50 means the dose at which the effect has come halfway, by size or by number of responders. One may read the pKa as the pH at which an ionisable group is half protonated.

The source made the active and inactive calls. The rule behind the calls is not given here.

As for `Cn1cc(O)c(=O)cc1CN`, in the data set on Felis catus [1], the ED70 entry was “inactive”. The same measure, in the same setting: then `O=c1cc(CNCc2ccccc2)occ1O`, with “inactive”; and `CNCc1cc(=O)c(O)co1`, with “inactive”.

With `CC(=O)NCc1cc(=O)c(O)co1`, in the data set with Felis catus [1], the ED70 entry is “inactive”.

For `NCc1cc(=O)c(O)co1`, the ED70 was 2.2 mg/kg in the data set with Felis catus [2], 8 mg/kg in the data set on Rattus norvegicus [4] and 4 mg/kg in the data set with Felis catus [1] (0.25 h). The ED50 in the data set with Mus musculus [3] stood at 15 mg/kg. The Activity result in the data set with Mus musculus [5] is listed as “Non-toxic”. In data set [6], this compound displayed a pKa of 6.6. Regarding `NCCC(=O)NCc1cc(=O)c(O)co1`, the ED70 entry in the data set on Felis catus [1] is “inactive”. As to `NCCCC(=O)O` [GAMMA-AMINOBUTYRIC ACID], in data set [6], the pKa was 4.04. On to `NCc1cc(=O)c(O)c[nH]1`, for which, in the data set on Felis catus [1], the ED70 entry is “inactive”. Still for that read-out and setting: then `CN(C)Cc1cc(=O)c(O)co1`, with “inactive”. As for `NCC(=O)NCc1cc(=O)c(O)co1`, the figures for the ED70 with Felis catus [2] and in the data set on Rattus norvegicus [4] were 12 mg/kg and 8 mg/kg, respectively. The compound `O=c1cc(CO)occ1O` [KOJIC ACID] gave a pKa in data set [6] of 7.95. As for `NCCc1cc(=O)c(O)co1`, the ED70 entry with Felis catus [1] was “inactive”. In the case of `CC(N)c1cc(=O)c(O)co1` (stereo not given), in the data set with Felis catus [1], the ED70 result was “inactive”.

Turning to `NC(Cl)c1cc(=O)c(O)co1` (stereo not given), in the data set on Felis catus [1], the ED70 result was “inactive”. For `CC(N)C(=O)NCc1cc(=O)c(O)co1` (stereo not given), the ED70 was determined as 12 mg/kg in the data set on Felis catus [2] and 8 mg/kg in the data set on Rattus norvegicus [4]. As for `NCCCC(=O)NCc1cc(=O)c(O)co1`, the ED70 entry in the data set on Felis catus [1] is “inactive”. As to `NCc1cc(O)no1` [MUSCIMOL], in the data set on Mus musculus [3], the median effective dose (ED50) amounted to 1.34 mg/kg. For the same compound, in the data set on Rattus norvegicus [4], the ED70 stood at 16 mg/kg. In addition, the result in the data set with Felis catus [7] was inactive.

`NCCCc1cc(=O)c(O)co1`: the outcome in the data set on Felis catus [8] was inactive. Consider `NCc1cc(=O)[nH]o1` [MUSCIMOL], for which the Activity result with Rattus norvegicus [9] and in the data set with Mus musculus [10] was “Toxic” in each case. The pKa in [6] is 4.78.
